In ChEMBL document CHEMBL4020714, “Design, synthesis, and evaluation of curcumin derivatives as Nrf2 activators and cytoprotectors against oxidative death” (Eur J Med Chem, 2017):
Active and inactive are the calls of the source. The rule behind the calls is not given here.

Key:
[1] = Stability of the compound in PBS at 40 uM at pH 7.4 at 25 degC measured for 30 mins by UV-Vis spectrophotometric analysis; assay type: physicochemical; details: buffer, pH 7.4, 0.5 h
Method in brief: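 Compound at 40 μM in PBS (pH 7.4) at 25 °C. UV-visible absorption spectra recorded every 2 min for 30 min against blanks of solution plus DMSO.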

[2] = target: T1, Nuclear factor erythroid 2-related factor 2 (Homo sapiens) (UniProt Q16236); assay: Activation of Nrf2 in human HepG2 cells assessed as cytoprotection against t-BHP-induced oxidative cell death at 5 uM incubated for 24 hrs followed by compound removal with subsequent incubation with 900 uM of t-BHP for 6 hrs by MTT assay; assay type: cell-based
T1 sequence (whole entry): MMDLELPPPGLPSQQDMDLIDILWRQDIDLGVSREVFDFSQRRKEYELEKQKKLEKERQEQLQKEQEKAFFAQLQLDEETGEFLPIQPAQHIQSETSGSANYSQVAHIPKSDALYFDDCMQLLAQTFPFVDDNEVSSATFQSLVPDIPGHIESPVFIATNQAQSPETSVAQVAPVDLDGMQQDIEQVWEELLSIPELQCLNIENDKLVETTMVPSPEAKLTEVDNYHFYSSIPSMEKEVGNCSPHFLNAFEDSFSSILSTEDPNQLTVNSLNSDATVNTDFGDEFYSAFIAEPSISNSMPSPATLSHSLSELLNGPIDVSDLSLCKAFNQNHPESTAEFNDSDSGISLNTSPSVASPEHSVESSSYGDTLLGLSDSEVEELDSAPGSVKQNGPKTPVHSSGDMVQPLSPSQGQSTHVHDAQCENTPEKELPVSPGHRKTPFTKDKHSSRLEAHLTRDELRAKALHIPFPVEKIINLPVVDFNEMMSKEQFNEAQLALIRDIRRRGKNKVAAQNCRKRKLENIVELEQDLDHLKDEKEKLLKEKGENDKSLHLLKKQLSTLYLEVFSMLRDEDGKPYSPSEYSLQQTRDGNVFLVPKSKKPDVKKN
Method in brief: (§1)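 HepG2 cells (5×10^3/well) seeded and grown 24 h in 1640 medium with 10% FBS at 37 °C and 5% CO2. Compound is added for 24 h, then removed, and cells are challenged with 900 μM t-BHP for 6 h at 37 °C. MTT (0.5 mg/mL) is added for 4 h, formazan dissolved in DMSO, and absorbance read at 570 nm. Where used, inhibitors are added 1 h before compound. Mean ± SD of three independent experiments.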

HepG2 = assay: Cytotoxicity against human HepG2 cells assessed as reduction in cell viability at 5 uM after 24 hrs by MTT assay; assay type: cell-based; details: hepg2, 24 h
Method in brief: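 MTT viability in HepG2 cells (5×10^3/well) after 24 h exposure to compound at 5 μM. Formazan dissolved in DMSO and absorbance read at 570 nm. Mean ± SD of three independent experiments.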

[3] = target: T1, Nuclear factor erythroid 2-related factor 2 (Homo sapiens); assay: Activation of Nrf2 in human HepG2 cells assessed as increase in Nrf2 expression level after 3 hrs by Western blot analysis; assay type: cell-based
Method in brief: (§2)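 HepG2 cells (2×10^6/well) treated at the indicated concentrations and times. Whole-cell lysates, or nuclear and cytoplasmic fractions, are prepared and quantified by BCA. Samples are run at 40 μg/lane on 12% SDS-PAGE, transferred to nitrocellulose, probed with specific antibodies and HRP secondary (1/5000), and detected by ECL. Where used, LY294002 (15 μM), SP600125 (25 μM) or DTT (400 μM) is added 1 h before compound.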

[4] = target: T1, Nuclear factor erythroid 2-related factor 2 (Homo sapiens); assay: Activation of Nrf2 in human HepG2 cells assessed as increase in GCLC expression level after 3 hrs by Western blot analysis; assay type: cell-based; method in brief: as §2
[5] = target: T1, Nuclear factor erythroid 2-related factor 2 (Homo sapiens); assay: Activation of Nrf2 in human HepG2 cells assessed as increase in GCLM expression level after 3 hrs by Western blot analysis; assay type: cell-based; method in brief: as §2
[6] = target: T1, Nuclear factor erythroid 2-related factor 2 (Homo sapiens); assay: Activation of Nrf2 in human HepG2 cells assessed as increase in HO-1 expression level after 3 hrs by Western blot analysis; assay type: cell-based; method in brief: as §2
[7] = target: T1, Nuclear factor erythroid 2-related factor 2 (Homo sapiens); assay: Activation of Nrf2 in human HepG2 cells assessed as cytoprotective activity against t-BHP-induced oxidative cell death at 20 uM incubated for 24 hrs followed by compound removal with subsequent incubation with 900 uM of t-BHP for 6 hrs by MTT assay; assay type: cell-based; method in brief: as §1
[8] = target: T1, Nuclear factor erythroid 2-related factor 2 (Homo sapiens); assay: Activation of Nrf2 in human HepG2 cells assessed as increase in Nrf2 expression level at 20 uM by Western blot analysis; assay type: cell-based; method in brief: as §2
[9] = target: T1, Nuclear factor erythroid 2-related factor 2 (Homo sapiens); assay: Activation of Nrf2 in human HepG2 cells assessed as increase in HO-1 expression level at 20 uM by Western blot analysis; assay type: cell-based; method in brief: as §2
[10] = target: T1, Nuclear factor erythroid 2-related factor 2 (Homo sapiens); assay: Activation of Nrf2 in human HepG2 cells assessed as increase in GCLC expression level at 20 uM by Western blot analysis; assay type: cell-based; method in brief: as §2
[11] = target: T1, Nuclear factor erythroid 2-related factor 2 (Homo sapiens); assay: Activation of Nrf2 in human HepG2 cells assessed as increase in GCLM expression level at 20 uM by Western blot analysis; assay type: cell-based; method in brief: as §2

Row | Compound | Stability [1] | Activity [2] | Activity (HepG2) | also measured
1 | CC(C)(C(=O)/C=C/c1ccccc1O)C(=O)/C=C/c1ccccc1O |  | Active | Non-Toxic | 
2 | CC(C)(C(=O)CCc1ccc(O)c(O)c1)C(=O)CCc1ccc(O)c(O)c1 |  | Active | Non-Toxic | Activity [3]: inactive; Activity [4]: inactive; Activity [5]: inactive; Activity [6]: inactive
3 | CC(C)(C(=O)/C=C/c1ccccc1C(F)(F)F)C(=O)/C=C/c1ccccc1C(F)(F)F |  | Active | Non-Toxic | 
4 | COc1ccccc1/C=C/C(=O)C(C)(C)C(=O)/C=C/c1ccccc1OC |  | Active | Non-Toxic | 
5 | COc1cccc(OC)c1/C=C/C(=O)C(C)(C)C(=O)/C=C/c1c(OC)cccc1OC |  | Active | Non-Toxic | 
6 | COc1cccc(/C=C/C(=O)C(C)(C)C(=O)/C=C/c2cccc(OC)c2)c1 |  | Active | Non-Toxic | 
7 | COc1cc(/C=C/C(=O)C(C)(C)C(=O)/C=C/c2cc(OC)c(OC)c(OC)c2)cc(OC)c1OC |  | Active | Non-Toxic | 
8 | CC(C)(C)c1cc(O)ccc1O |  |  |  | Activity [7]: Active; Activity [8]: Active; Activity [9]: Active; Activity [10]: Active; Activity [11]: Active

Further lines, with some results ahead:

Row | Stability [1] | Compound | Activity [2] | Activity (HepG2) | also measured
9 | Unstable | COc1ccc(/C=C/C(=O)C(C)(C)C(=O)/C=C/c2ccc(OC)c(OC)c2)cc1OC | Active | Non-Toxic | 
10 | Stable | COc1cc(/C=C/C(=O)C(C)(C)C(=O)/C=C/c2ccc(O)c(OC)c2)ccc1O | Active | Non-Toxic | 
11 | Unstable | COc1cc(/C=C/C(=O)CC(=O)/C=C/c2ccc(O)c(OC)c2)ccc1O [CURCUMIN] | Active | Non-Toxic | 
12 | Unstable | CC(C)(C(=O)/C=C/c1ccccc1)C(=O)/C=C/c1ccccc1 | Active | Non-Toxic | Activity [3]: inactive; Activity [4]: inactive; Activity [5]: inactive; Activity [6]: inactive
